Measured values: ChEMBL document CHEMBL4251600, “Bioactive products from singlet oxygen photooxygenation of cannabinoids” (Eur J Med Chem, 2018)
In brackets after ≈: the same amount, converted by molar mass. Activity calls are given as the source filed them. The rule behind the calls is not given here.

Tests used:
Leishmania donovani = experiment: Antileishmanial activity against Leishmania donovani promastigotes incubated for 48 hrs by alamar blue assay; assay type: functional, organism-based; conditions: Leishmania donovani, 48 h; for IC50: read-out: IC50; for IC90: read-out: IC90
Cannabinoid receptor 1 [1] = target: T1, Cannabinoid receptor 1 (Homo sapiens, UniProt P21554); experiment: Displacement of [3H]CP-55,940 from recombinant human full length CB1 receptor expressed in HEK293 cell membranes after 90 mins by topcount method
T1 sequence (P21554 whole entry): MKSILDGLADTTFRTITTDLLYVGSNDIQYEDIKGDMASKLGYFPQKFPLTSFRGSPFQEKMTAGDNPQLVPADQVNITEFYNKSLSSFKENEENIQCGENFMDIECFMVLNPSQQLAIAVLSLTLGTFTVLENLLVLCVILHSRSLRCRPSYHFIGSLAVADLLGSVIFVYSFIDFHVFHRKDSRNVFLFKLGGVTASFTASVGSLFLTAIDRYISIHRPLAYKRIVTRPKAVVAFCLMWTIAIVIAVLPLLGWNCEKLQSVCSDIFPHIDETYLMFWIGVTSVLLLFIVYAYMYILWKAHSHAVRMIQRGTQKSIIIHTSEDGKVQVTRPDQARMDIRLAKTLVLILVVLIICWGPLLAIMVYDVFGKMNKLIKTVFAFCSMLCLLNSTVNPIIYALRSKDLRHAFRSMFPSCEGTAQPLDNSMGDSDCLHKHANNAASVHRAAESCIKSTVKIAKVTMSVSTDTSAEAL

Cannabinoid receptor 1 [2] = target: T1, Cannabinoid receptor 1; experiment: Agonist activity at recombinant human full length CB1 receptor expressed in HEK293 cell membranes at 100 uM after 2 hrs by [35S]GTP-gammaS binding assay relative to CP-55,940; assay type: functional
Cannabinoid receptor 2 [3] = target: T2, Cannabinoid receptor 2 (Homo sapiens, UniProt P34972); experiment: Displacement of [3H]CP-55,940 from recombinant human full length CB2 receptor expressed in HEK293 cell membranes after 90 mins by topcount method
T2 sequence (P34972 whole entry): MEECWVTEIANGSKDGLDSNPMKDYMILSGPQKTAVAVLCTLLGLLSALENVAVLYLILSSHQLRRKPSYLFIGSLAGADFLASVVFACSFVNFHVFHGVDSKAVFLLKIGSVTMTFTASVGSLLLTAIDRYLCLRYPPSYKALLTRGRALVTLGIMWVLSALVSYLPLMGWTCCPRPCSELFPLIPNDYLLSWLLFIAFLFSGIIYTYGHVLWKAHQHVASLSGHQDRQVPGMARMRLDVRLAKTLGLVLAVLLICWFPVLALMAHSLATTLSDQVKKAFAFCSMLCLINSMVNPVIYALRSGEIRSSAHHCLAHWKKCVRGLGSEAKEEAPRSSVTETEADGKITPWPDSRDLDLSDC

Cannabinoid receptor 2 [4] = target: T2, Cannabinoid receptor 2; experiment: Agonist activity at recombinant human full length CB2 receptor expressed in HEK293 cell membranes at 100 uM after 2 hrs by [35S]GTP-gammaS binding assay relative to CP-55,940; assay type: functional
Plasmodium falciparum [5] = experiment: Antiplasmodial activity against chloroquine-resistant Plasmodium falciparum W2 infected in red blood cells incubated for 72 hrs by parasite LDH release based colorimetric assay; assay type: functional, organism-based; conditions: W2, 72 h
Plasmodium falciparum [6] = experiment: Antiplasmodial activity against chloroquine-sensitive Plasmodium falciparum D6 infected in red blood cells incubated for 72 hrs by parasite LDH release based colorimetric assay; assay type: functional, organism-based; conditions: D6, 72 h
KB [7] = experiment: Anticancer activity against human KB cells assessed as cell growth inhibition up to 10 ug/ml incubated for 48 hrs by neutral red dye based assay; assay type: functional
LLC-PK1 = experiment: Cytotoxicity against pig LLC-PK1 cells assessed as cell growth inhibition incubated for 48 hrs by neutral red dye based assay; parameters: species or system Sus scrofa; conditions: Sus scrofa, LLC-PK1, 48 h; read-out: IC50
Nakaseomyces glabratus = experiment: Antifungal activity against Candida glabrata by modified CLSI based method; assay type: functional, organism-based
Pichia kudriavzevii = experiment: Antifungal activity against Candida krusei by modified CLSI based method; assay type: functional, organism-based
SK-OV-3 [8] = experiment: Anticancer activity against human SKOV3 cells assessed as cell growth inhibition up to 10 ug/ml incubated for 48 hrs by neutral red dye based assay; assay type: functional
Cryptococcus neoformans = experiment: Antifungal activity against Cryptococcus neoformans by alamar blue assay; assay type: functional, organism-based; conditions: for IC50: read-out: IC50
BT-549 = experiment: Anticancer activity against human BT549 cells assessed as cell growth inhibition incubated for 48 hrs by neutral red dye based assay; assay type: functional; conditions: BT-549, 48 h
SK-MEL = experiment: Anticancer activity against human SK-MEL cells assessed as cell growth inhibition incubated for 48 hrs by neutral red dye based assay; assay type: functional
Staphylococcus aureus [9] = experiment: Antimicrobial activity against methicillin-resistant Staphylococcus aureus by modified CLSI based method; assay type: functional, organism-based
Staphylococcus aureus [10] = experiment: Antimicrobial activity against Staphylococcus aureus by modified CLSI based method; assay type: functional, organism-based; conditions: for IC50: read-out: IC50
Cannabinoid receptor 1 [11] = target: T1, Cannabinoid receptor 1; experiment: Agonist activity at recombinant human full length CB1 receptor expressed in HEK293 cell membranes after 2 hrs by [35S]GTP-gammaS binding assay; assay type: functional
Outline: (§1)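 Membranes (20 µg/well) from HEK293 cells stably transfected with human CB1 or CB2 cDNA were incubated with test compound and 0.5 nM [35S]-GTP-γS. Buffer: 50 mM Tris-HCl, 0.2 mM EGTA, 9 mM MgCl2, 150 mM NaCl, 50 µM GDP, 1.4 mg/ml BSA. Incubation ran 2 h at 30°C and was stopped by vacuum filtration through GF/B filters with cold Tris-HCl. Nonspecific binding was taken with 40 µM GTP-γS.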

Cannabinoid receptor 2 [12] = target: T2, Cannabinoid receptor 2; experiment: Agonist activity at recombinant human full length CB2 receptor expressed in HEK293 cell membranes after 2 hrs by [35S]GTP-gammaS binding assay; assay type: functional; outline: as §1
KB [13] = experiment: Anticancer activity against human KB cells assessed as cell growth inhibition incubated for 48 hrs by neutral red dye based assay; assay type: functional
Vero = experiment: Cytotoxicity against African green monkey Vero cells assessed as cell growth inhibition incubated for 48 hrs by neutral red dye based assay; conditions: Chlorocebus sabaeus
SK-OV-3 [14] = experiment: Anticancer activity against human SKOV3 cells assessed as cell growth inhibition incubated for 48 hrs by neutral red dye based assay; assay type: functional; conditions: SK-OV-3, 48 h
[15] = Cryptococcus neoformans, read-out: MIC
[16] = Staphylococcus aureus, read-out: IC50
[17] = Staphylococcus aureus, read-out: MIC

In the case of `C=C1CC[C@@H]2[C@H](c3c(cc(CCCCC)cc3OS(=O)(=O)c3ccc(C)cc3)OC2(C)C)[C@@H]1OO`, the IC50 (Leishmania donovani) is reported as 3.1 µg/mL (≈ 6.19 µM) and the IC90 (Leishmania donovani) is reported as 6.5 µg/mL (≈ 13 µM).

`CCCCCc1cc(O)c2c(c1)OC(C)(C)C1=C2C(O)C(C)(OC)CC1` (stereo not drawn) showed an IC50 (Cannabinoid receptor 1 [1]) of 1080 nM, a Ki (Cannabinoid receptor 1 [1]) of 538 nM and an Emax (Cannabinoid receptor 1 [2]) of 20%. For the same molecule, the IC50 (Leishmania donovani) was 35 µg/mL (≈ 97.1 µM), the IC90 (Leishmania donovani) was > 40 µg/mL and the IC50 (Cannabinoid receptor 2 [3]) was 599 nM. It also gave a Ki (Cannabinoid receptor 2 [3]) of 300 nM and an Emax (Cannabinoid receptor 2 [4]) of 40%.

Work on `CCCCCc1cc(OC(C)=O)c2c(c1)OC(C)(C)C1=C2C(O)C(C)(O)CC1` (stereo not drawn) yielded an IC50 (Plasmodium falciparum [5]) of 3.2 µg/mL (≈ 8.24 µM) and an IC50 (Plasmodium falciparum [6]) of 4.5 µg/mL (≈ 11.6 µM).

For `CCCCCC1=CC(=O)C2=C(OC(C)(C)c3ccc(C)cc32)C1=O`, the IC50 (KB [7]) was “Not Active”, the IC50 (LLC-PK1) was 5.65 µg/mL (≈ 17.4 µM) and the IC50 (Nakaseomyces glabratus) was “Not Active”. For the same molecule, the MIC (Nakaseomyces glabratus) was “inactive”, the IC50 (Pichia kudriavzevii) was “Not Active” and the MIC (Pichia kudriavzevii) was “inactive”. For the same molecule, the IC50 (SK-OV-3 [8]) was “Not Active”, the IC50 (Cryptococcus neoformans; Cryptococcus neoformans) was 4.44 µg/mL (≈ 13.7 µM) and the MIC (Cryptococcus neoformans; [15]) was 20 µg/mL (≈ 61.6 µM). The IC50 (BT-549) was 6.05 µg/mL (≈ 18.6 µM), the IC50 (SK-MEL) was 7.6 µg/mL (≈ 23.4 µM) and the IC50 (Staphylococcus aureus [9]) was “Not Active”. For the same molecule, the MIC (Staphylococcus aureus [9]) was “inactive”, the MIC (Staphylococcus aureus [10]) was “inactive” and the IC50 (Staphylococcus aureus [10]; Staphylococcus aureus) was > 20 µg/mL.

Work on `C[C@@H]1[C@H](O)[C@@H](C)/C=C/C=C/C=C/C=C/C=C/C=C/C=C/[C@H](O[C@@H]2O[C@H](C)[C@@H](O)[C@H](N)[C@@H]2O)C[C@@H]2O[C@](O)(C[C@@H](O)C[C@@H](O)[C@H](O)CC[C@@H](O)C[C@@H](O)CC(=O)O[C@H]1C)C[C@H](O)[C@H]2C(=O)O` [AMPHOTERICIN B] yielded an IC50 (Leishmania donovani) of 0.16 µg/mL (≈ 0.173 µM), an IC90 (Leishmania donovani) of 0.33 µg/mL (≈ 0.357 µM) and an IC50 (Cryptococcus neoformans; Cryptococcus neoformans) of 1.36 µg/mL (≈ 1.47 µM). The MIC (Cryptococcus neoformans; [15]) was 2.5 µg/mL (≈ 2.71 µM).

`CCCCCc1cc(OC(C)=O)c2c(c1)OC(C)(C)[C@@H]1CC=C(C)C[C@@H]21` was tested, and the IC50 (Cannabinoid receptor 1 [1]) was 88 nM, the Ki (Cannabinoid receptor 1 [1]) was 44 nM and the IC50 (Cannabinoid receptor 1 [11]) was 87 nM. For the same molecule, the Ki (Cannabinoid receptor 1 [11]) was 43 nM, the IC50 (Cannabinoid receptor 2 [3]) was 316 nM and the Ki (Cannabinoid receptor 2 [3]) was 158 nM. It also gave an IC50 (Cannabinoid receptor 2 [12]) of 518 nM and a Ki (Cannabinoid receptor 2 [12]) of 259 nM.

`CCCCCC1=CC(=O)C2=C(OC(C)(C)[C@@H]3C=CC(C)(OO)C[C@@H]23)C1=O` (stereo partly drawn) showed an IC50 (Leishmania donovani) of 0.7 µg/mL (≈ 1.94 µM), an IC90 (Leishmania donovani) of 1.2 µg/mL (≈ 3.33 µM) and an MIC (Nakaseomyces glabratus; Nakaseomyces glabratus) of 10 µg/mL (≈ 27.7 µM). The IC50 (Nakaseomyces glabratus; Nakaseomyces glabratus, read-out: IC50) was 6.54 µg/mL (≈ 18.1 µM), the MIC (Pichia kudriavzevii; Pichia kudriavzevii) was 10 µg/mL (≈ 27.7 µM) and the IC50 (Pichia kudriavzevii; Pichia kudriavzevii, read-out: IC50) was 5.77 µg/mL (≈ 16 µM). For the same molecule, the IC50 (Cryptococcus neoformans; Cryptococcus neoformans) was 0.93 µg/mL (≈ 2.58 µM), the MIC (Cryptococcus neoformans; [15]) was 2.5 µg/mL (≈ 6.94 µM) and the MIC (Staphylococcus aureus [9]; Staphylococcus aureus) was 5 µg/mL (≈ 13.9 µM). For the same molecule, the IC50 (Staphylococcus aureus [9]; [16]) was 2.63 µg/mL (≈ 7.3 µM), the IC50 (Staphylococcus aureus [10]; Staphylococcus aureus) was 1.3 µg/mL (≈ 3.61 µM) and the MIC (Staphylococcus aureus [10]; [17]) was 2.5 µg/mL (≈ 6.94 µM).

For `CCCCCc1cc(OC(C)=O)c2c(c1)OC(C)(C)C1=C2C2OC2(C)CC1` (stereo not drawn), the IC50 (Cannabinoid receptor 1 [1]) was 573 nM, the Ki (Cannabinoid receptor 1 [1]) was 286 nM and the IC50 (Cannabinoid receptor 2 [3]) was 927 nM. It also gave a Ki (Cannabinoid receptor 2 [3]) of 464 nM.

Work on `C[C@@H]1CC[C@H]2[C@@H](C)C(=O)O[C@@H]3O[C@@]4(C)CC[C@@H]1[C@]32OO4` [ARTEMISININ] yielded an IC50 (Plasmodium falciparum [5]) of 0.014 µg/mL (≈ 0.0496 µM).

`CCCCCc1cc2c(c(OS(=O)(=O)c3ccc(C)cc3)c1)[C@H]1[C@@H](CC=C(C)[C@@H]1O)C(C)(C)O2` was tested, and the MIC (Nakaseomyces glabratus) was “inactive”, the MIC (Pichia kudriavzevii) was “inactive” and the MIC (Cryptococcus neoformans) was “inactive”. For the same molecule, the MIC (Staphylococcus aureus [9]) was “inactive” and the MIC (Staphylococcus aureus [10]) was “inactive”.

In the case of `CCCCCC1=CC(=O)C2=C(OC(C)(C)[C@@H]3CC[C@](C)(OCC)C=C23)C1=O`, the IC50 (Plasmodium falciparum [5]) is reported as 0.2 µg/mL (≈ 0.537 µM), the IC50 (KB [13]) is reported as 5.25 µg/mL (≈ 14.1 µM) and the IC50 (Cannabinoid receptor 1 [1]) is reported as 1840 nM. It also gave a Ki (Cannabinoid receptor 1 [1]) of 919 nM, an IC50 (LLC-PK1) of 2.25 µg/mL (≈ 6.04 µM) and an IC50 (Leishmania donovani) of 0.06 µg/mL (≈ 0.161 µM). For the same molecule, the IC90 (Leishmania donovani) was 0.13 µg/mL (≈ 0.349 µM), the IC50 (Nakaseomyces glabratus) was “Not Active” and the MIC (Nakaseomyces glabratus) was “inactive”. The IC50 (Pichia kudriavzevii) was “Not Active”, the MIC (Pichia kudriavzevii) was “inactive” and the IC50 (Vero) was 4.1 µg/mL (≈ 11 µM). It also gave an IC50 (Cryptococcus neoformans; Cryptococcus neoformans) of 0.7 µg/mL (≈ 1.88 µM), an MIC (Cryptococcus neoformans; [15]) of 2.5 µg/mL (≈ 6.71 µM) and an IC50 (SK-OV-3 [14]) of 4.35 µg/mL (≈ 11.7 µM). The IC50 (Cannabinoid receptor 2 [3]) was 4070 nM, the Ki (Cannabinoid receptor 2 [3]) was 2030 nM and the IC50 (BT-549) was 4.2 µg/mL (≈ 11.3 µM). It also gave an IC50 (Plasmodium falciparum [6]) of 0.16 µg/mL (≈ 0.43 µM), an MIC (Staphylococcus aureus [9]; Staphylococcus aureus) of 2.5 µg/mL (≈ 6.71 µM) and an IC50 (Staphylococcus aureus [9]; [16]) of 1.36 µg/mL (≈ 3.65 µM). The IC50 (Staphylococcus aureus [10]; Staphylococcus aureus) was 1.35 µg/mL (≈ 3.62 µM) and the MIC (Staphylococcus aureus [10]; [17]) was 2.5 µg/mL (≈ 6.71 µM).

With `CCCCCc1cc2c(c(OS(=O)(=O)c3ccc(C)cc3)c1)C1=C(CC[C@](C)(O)[C@H]1OCC)C(C)(C)O2` the IC50 (Plasmodium falciparum [5]) was 1.8 µg/mL (≈ 3.4 µM), the IC50 (Leishmania donovani) was 4.5 µg/mL (≈ 8.51 µM) and the IC90 (Leishmania donovani) was 22 µg/mL (≈ 41.6 µM). For the same molecule, the IC50 (Plasmodium falciparum [6]) was 2.2 µg/mL (≈ 4.16 µM).
